Measurements reported in ChEMBL document CHEMBL1122125, “Synthesis and in vivo antitumor activity of potential 5-fluorouracil prodrugs” (1982).

How the values were obtained:
Format in all cases: functional
Mus musculus [1] = experiment: Antitumor activity was determined for survival range of mice against P-388 leukemia in mice at a dose of 4 mg/kg
Method in brief: (§1)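 Male B6D2F1J mice implanted ip with 10⁶ P-388 cells on day 0; test agents given ip on days 1–4 (qd × 4) in sterile saline, or in 10% Tween 80 for the lipophilic thioether. Groups of 5 treated mice, with 10–17 untreated controls per experiment. Mice weighed on days 1 and 7 to give the 7-day weight change in g and %. Survival recorded in days as median and range.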

Mus musculus [2] = experiment: Antitumor activity was determined for median survival of mice against P-388 leukemia in mice at a dose of 2 mg/kg; method in brief: as §1
Mus musculus [3] = experiment: Antitumor activity was determined for average weight on day 1 against P-388 leukemia in mice at a dose of 2 mg/kg
Method in brief: (§2)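 Male B6D2F1J mice, groups of 5, inoculated ip with 10⁶ P-388 cells on day 0. Drug given ip on days 1-4 (qd × 4) in sterile saline, or in 10% Tween 80 for the poorly water-soluble thioether. Average weight per mouse recorded on day 1, with reweighing on day 7 for percent weight change. Untreated control groups had 10-17 animals per experiment.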

L1210 = experiment: Evaluated for cytotoxicity against L1210 mouse leukemia cells; conditions: read-out: ID50 (the source's name)
Method in brief: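 L1210 murine leukemia cells in Eagle's minimal essential medium with 15% fetal calf serum, streptomycin (100 μg/mL), penicillin (100 units/mL) and 0.05 mM 2-mercaptoethanol. Cells counted by Coulter counter after 48 h exposure. ID50 is the 50% growth-inhibitory dose. Triplicate assays, standard deviation ±10%.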

Mus musculus [4] = experiment: Antitumor activity was determined for average 7-day weight change against P-388 leukemia in mice at a dose of 4 mg/kg
Method in brief: (§3)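 Male B6D2F1J mice given 10⁶ P-388 cells ip on day 0, then treated ip once daily on days 1-4 (qd × 4), 5 mice per dose group. Compounds dosed in sterile saline, except one lipophilic thioether given in 10% Tween 80. Mice weighed on days 1 and 7; mean weight per mouse on day 1 and 7-day weight change reported in g and as percent.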

Mus musculus [5] = experiment: Antitumor activity was determined for average 7-day weight change against P-388 leukemia in mice at a dose of 2 mg/kg; method in brief: as §3
Mus musculus [6] = experiment: Antitumor activity was determined for 7-day average percent weight change against P-388 leukemia in mice at a dose of 2 mg/kg; method in brief: as §3
Mus musculus [7] = experiment: Antitumor activity was determined for survival range of mice against P-388 leukemia in mice at a dose of 8 mg/kg
Method in brief: (§4)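 Male B6D2F1J mice, 5 per dose group, implanted ip with 10⁶ P-388 leukemia cells on day 0. Drug given ip daily on days 1-4 (qd × 4) in sterile saline, or in 10% Tween 80 for the butyl thioether. Survival range recorded in days. Untreated control groups had 10-17 animals per experiment. Mice weighed on days 1 and 7.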

Mus musculus [8] = experiment: Antitumor activity was determined for median survival of mice against P-388 leukemia in mice at a dose of 8 mg/kg; method in brief: as §1
Mus musculus [9] = experiment: Antitumor activity was determined for average 7-day weight change against P-388 leukemia in mice at a dose of 8 mg/kg; method in brief: as §3
Mus musculus [10] = experiment: Percent increase in life span against P-388 leukemia in mice was determined at a dose of 4 mg/kg; conditions: P388
Method in brief: (§5)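 Male B6D2F1J mice, 5 per dose group, received 10⁶ P-388 cells ip on day 0. Dosing was ip qd × 4 on days 1-4 in sterile saline, or 10% Tween 80 for the butyl thioether. Median survival times of treated (T) and untreated control (C, 10-17 mice) groups were compared: %ILS = [(T/C) − 1]100. Weights taken on days 1 and 7.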

Mus musculus [11] = experiment: Percent increase in life span against P-388 leukemia in mice was determined at a dose of 8 mg/kg; conditions: P388; method in brief: as §5
Mus musculus [12] = experiment: Percent increase in life span against P-388 leukemia in mice was determined at a dose of 2 mg/kg; conditions: P388; method in brief: as §5
Mus musculus [13] = experiment: Antitumor activity was determined for 7-day average percent weight change against P-388 leukemia in mice at a dose of 8 mg/kg; method in brief: as §3
Mus musculus [14] = experiment: Antitumor activity was determined for 7-day average percent weight change against P-388 leukemia in mice at a dose of 4 mg/kg; method in brief: as §3
Mus musculus [15] = experiment: Antitumor activity was determined for median survival of mice against P-388 leukemia in mice at a dose of 4 mg/kg; method in brief: as §1
Mus musculus [16] = experiment: Antitumor activity was determined for average weight on day 1 against P-388 leukemia in mice at a dose of 8 mg/kg; method in brief: as §2
Mus musculus [17] = experiment: Antitumor activity was determined for survival range of mice against P-388 leukemia in mice at a dose of 2 mg/kg; method in brief: as §1
Mus musculus [18] = experiment: Antitumor activity was determined for average weight on day 1 against P-388 leukemia in mice at a dose of 4 mg/kg; method in brief: as §2
Mus musculus [19] = experiment: Percent increase in life span against P-388 leukemia in mice was determined at a dose of 320 mg/kg; conditions: P388; method in brief: as §5
Mus musculus [20] = experiment: Antitumor activity was determined for average 7-day weight change against P-388 leukemia in mice at a dose of 40 mg/kg; method in brief: as §3
Mus musculus [21] = experiment: Antitumor activity was determined for survival range of mice against P-388 leukemia in mice at a dose of 40 mg/kg; method in brief: as §1
Mus musculus [22] = experiment: Antitumor activity was determined for average weight on day 1 against P-388 leukemia in mice at a dose of 40 mg/kg; method in brief: as §2
Mus musculus [23] = experiment: Antitumor activity was determined for average weight on day 1 against P-388 leukemia in mice at a dose of 640 mg/kg; method in brief: as §2
Mus musculus [24] = experiment: Antitumor activity was determined for survival range of mice against P-388 leukemia in mice at a dose of 160 mg/kg; method in brief: as §1
Mus musculus [25] = experiment: Antitumor activity was determined for survival range of mice against P-388 leukemia in mice at a dose of 80 mg/kg; method in brief: as §4
Mus musculus [26] = experiment: Antitumor activity was determined for average weight on day 1 against P-388 leukemia in mice at a dose of 320 mg/kg; method in brief: as §2
Mus musculus [27] = experiment: Antitumor activity was determined for median survival of mice against P-388 leukemia in mice at a dose of 160 mg/kg; method in brief: as §1
Mus musculus [28] = experiment: Percent increase in life span against P-388 leukemia in mice was determined at a dose of 80 mg/kg; conditions: P388; method in brief: as §5
Mus musculus [29] = experiment: Percent increase in life span against P-388 leukemia in mice was determined at a dose of 160 mg/kg; conditions: P388; method in brief: as §5
Mus musculus [30] = experiment: Antitumor activity was determined for 7-day average percent weight change against P-388 leukemia in mice at a dose of 160 mg/kg; method in brief: as §3
Mus musculus [31] = experiment: Antitumor activity was determined for 7-day average percent weight change against P-388 leukemia in mice at a dose of 40 mg/kg; method in brief: as §3
Mus musculus [32] = experiment: Antitumor activity was determined for average 7-day weight change against P-388 leukemia in mice at a dose of 160 mg/kg; method in brief: as §3
Mus musculus [33] = experiment: Percent increase in life span against P-388 leukemia in mice was determined at a dose of 40 mg/kg; conditions: P388; method in brief: as §5
Mus musculus [34] = experiment: Antitumor activity was determined for median survival of mice against P-388 leukemia in mice at a dose of 40 mg/kg; method in brief: as §1
Mus musculus [35] = experiment: Antitumor activity was determined for average weight on day 1 against P-388 leukemia in mice at a dose of 160 mg/kg; method in brief: as §3
Mus musculus [36] = experiment: Antitumor activity was determined for survival range of mice against P-388 leukemia in mice at a dose of 640 mg/kg; method in brief: as §1
Mus musculus [37] = experiment: Antitumor activity was determined for 7-day average percent weight change against P-388 leukemia in mice at a dose of 80 mg/kg; method in brief: as §3
Mus musculus [38] = experiment: Antitumor activity was determined for median survival of mice against P-388 leukemia in mice at a dose of 80 mg/kg; method in brief: as §1
Mus musculus [39] = experiment: Antitumor activity was determined for median survival of mice against P-388 leukemia in mice at a dose of 640 mg/kg; method in brief: as §1
Mus musculus [40] = experiment: Antitumor activity was determined for survival range of mice against P-388 leukemia in mice at a dose of 320 mg/kg; method in brief: as §1
Mus musculus [41] = experiment: Antitumor activity was determined for 7-day average percent weight change against P-388 leukemia in mice at a dose of 320 mg/kg; method in brief: as §3
Mus musculus [42] = experiment: Antitumor activity was determined for average weight on day 1 against P-388 leukemia in mice at a dose of 80 mg/kg; method in brief: as §2
Mus musculus [43] = experiment: Antitumor activity was determined for median survival of mice against P-388 leukemia in mice at a dose of 320 mg/kg; method in brief: as §1
Mus musculus [44] = experiment: Antitumor activity was determined for average 7-day weight change against P-388 leukemia in mice at a dose of 80 mg/kg; method in brief: as §3
Mus musculus [45] = experiment: Antitumor activity was determined for 7-day average percent weight change against P-388 leukemia in mice at a dose of 640 mg/kg; method in brief: as §3
Mus musculus [46] = experiment: Percent increase in life span against P-388 leukemia in mice was determined at a dose of 640 mg/kg; conditions: P388; method in brief: as §5

O=c1[nH]c(=O)n([C@@H]2O[C@H](CO)[C@@H](O)[C@H]2O)cc1F [5-FLUOROURIDINE]
Survival range (Mus musculus [1]): 18
Survival median (Mus musculus [2]): 20
Average weight (Mus musculus [3]): 26 g mouse-1
IC50 (L1210): 0.0024 µM
Average weight (Mus musculus [4]): -3.2 g mouse-1
Average weight (Mus musculus [5]): 1.2 g mouse-1
Weight change (Mus musculus [6]): 5%
Survival range (Mus musculus [7]): 21
Survival median (Mus musculus [8]): 23
Average weight (Mus musculus [9]): -6 g mouse-1
ILS at 4 mg/kg (Mus musculus [10]): 75%
ILS at 8 mg/kg (Mus musculus [11]): 91%
ILS at 2 mg/kg (Mus musculus [12]): 66%
Weight change (Mus musculus [13]): -23%
Weight change (Mus musculus [14]): -12%
Survival median (Mus musculus [15]): 21
Average weight (Mus musculus [16]): 25.8 g mouse-1
Survival range (Mus musculus [17]): 18
Average weight (Mus musculus [18]): 26.4 g mouse-1

O=c1[nH]c(=O)n(C2OC[C@@H](O)[C@H]2O)cc1F (stereo partly drawn)
ILS at 320 mg/kg (Mus musculus [19]): 41%
Average weight (Mus musculus [20]): 3 g mouse-1
IC50 (L1210): 130 µM
Survival range (Mus musculus [21]): 12
Average weight (Mus musculus [22]): 25.2 g mouse-1
Average weight (Mus musculus [23]): 25.6 g mouse-1
Survival range (Mus musculus [24]): 14
Survival range (Mus musculus [25]): 11
Average weight (Mus musculus [26]): 25.8 g mouse-1
Survival median (Mus musculus [27]): 15
ILS at 80 mg/kg (Mus musculus [28]): 16%
ILS at 160 mg/kg (Mus musculus [29]): 25%
Weight change (Mus musculus [30]): 8%
Weight change (Mus musculus [31]): 12%
Average weight (Mus musculus [32]): 1.6 g mouse-1
ILS at 40 mg/kg (Mus musculus [33]): 0%
Survival median (Mus musculus [34]): 12
Average weight (Mus musculus [35]): 24.2 g mouse-1
Survival range (Mus musculus [36]): 17
Weight change (Mus musculus [37]): 11%
Survival median (Mus musculus [38]): 14
Survival median (Mus musculus [39]): 21
Survival range (Mus musculus [40]): 16
Weight change (Mus musculus [41]): 1%
Average weight (Mus musculus [42]): 24.2 g mouse-1
Survival median (Mus musculus [43]): 17
Average weight (Mus musculus [44]): 2.6 g mouse-1
Weight change (Mus musculus [45]): -9%
ILS at 640 mg/kg (Mus musculus [46]): 75%
